{"source": "ChEMBL document CHEMBL5303300", "about": "“EUbOPEN Chemogenomics Library - Multiplex” (2023)", "format_in_all_cases": "toxicity, cell-based", "key": {"[1]": {"tested_on": "U2OS", "test": "Multiplex assay against U2OS", "conditions": "human, number of replicates 2", "how_it_was_run": "(§1)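 Cells stained live at seeding with Hoechst33342, BioTracker Green Microtubule Cytoskeleton Dye, MitoTracker Red and Annexin V Alexa Fluor 680 were imaged on a CQ1 microscope at 37°C and 5% CO2 after compound addition. Their classification by CellPathfinder machine-learning gating ran from Hoechst high-intensity objects versus normal cells, to healthy, pyknosed or fragmented nuclei among normal cells, to mitotic or apoptotic among pyknosed cells. Tubulin, mitochondrial-mass and membrane-permeability phenotypes are per cents of healthy-nucleus cells.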"}, "[2]": {"tested_on": "Fibroblast", "test": "Multiplex assay against human fibroblast", "conditions": "number of replicates 2", "how_it_was_run": "as §1"}, "[3]": {"tested_on": "HEK-293T", "test": "Multiplex assay against HEK293T", "conditions": "human, number of replicates 2", "how_it_was_run": "as §1"}, "[4]": {"conditions": "12 h, 1 µM, compound concentration 1 uM"}, "[5]": {"conditions": "12 h, 10 µM, compound concentration 10 uM"}, "[6]": {"conditions": "24 h, 1 µM, compound concentration 1 uM"}, "[7]": {"conditions": "24 h, 10 µM, compound concentration 10 uM"}, "[8]": {"conditions": "48 h, 1 µM, compound concentration 1 uM"}, "[9]": {"conditions": "48 h, 10 µM, compound concentration 10 uM"}}, "note": "“And” between values parts separate entries of the source, which are not always exact repeats. Identical values can stand only once."}
{"smiles": "CS(=O)(=O)c1ccc(NC(=O)c2cccc(COc3ccc(Br)cc3CNCCO)c2)c(Cl)c1.O=CO", "values": [{"measurement": "Population Apoptotic (%)", "setting": "[1]; [4]", "result": "80% and 76%"}, {"measurement": "Population Fragmented Nuclei (%)", "setting": "[1]; [4]", "result": 11, "unit": "%"}, {"measurement": "Population Healthy Nuclei (%)", "setting": "[1]; [4]", "result": "76% and 84%"}, {"measurement": "Population Hoechst High Intensity Objects (%)", "setting": "[1]; [4]", "result": 0, "unit": "%"}, {"measurement": "Population Mitotic Cells (%)", "setting": "[1]; [4]", "result": "20% and 24%"}, {"measurement": "Population Apoptotic (%)", "setting": "[1]; [5]", "result": "85% and 71%"}, {"measurement": "Population Healthy Nuclei (%)", "setting": "[1]; [5]", "result": "50% and 72%"}, {"measurement": "Population Hoechst High Intensity Objects (%)", "setting": "[1]; [5]", "result": 0, "unit": "%"}, {"measurement": "Population Apoptotic (%)", "setting": "[1]; [6]", "result": "50% and 79%"}, {"measurement": "Population Fragmented Nuclei (%)", "setting": "[1]; [6]", "result": "7% and 3%"}, {"measurement": "Population Healthy Nuclei (%)", "setting": "[1]; [6]", "result": "69% and 78%"}, {"measurement": "Population Hoechst High Intensity Objects (%)", "setting": "[1]; [6]", "result": 0, "unit": "%"}, {"measurement": "Population Mitotic Cells (%)", "setting": "[1]; [6]", "result": "50% and 20%"}, {"measurement": "Population Apoptotic (%)", "setting": "[1]; [7]", "result": 77, "unit": "%"}, {"measurement": "Population Healthy Nuclei (%)", "setting": "[1]; [7]", "result": "33% and 65%"}, {"measurement": "Population Hoechst High Intensity Objects (%)", "setting": "[1]; [7]", "result": 0, "unit": "%"}, {"measurement": "Population Mitotic Cells (%)", "setting": "[1]; [7]", "result": "46% and 22%"}, {"measurement": "Population Apoptotic (%)", "setting": "[1]; [8]", "result": "83% and 87%"}, {"measurement": "Population Fragmented Nuclei (%)", "setting": "[1]; [8]", "result": 7, "unit": "%"}, {"measurement": "Population Healthy Nuclei (%)", "setting": "[1]; [8]", "result": "67% and 79%"}, {"measurement": "Population Hoechst High Intensity Objects (%)", "setting": "[1]; [8]", "result": 0, "unit": "%"}, {"measurement": "Population Apoptotic (%)", "setting": "[1]; [9]", "result": "100% and 94%"}, {"measurement": "Population Healthy Nuclei (%)", "setting": "[1]; [9]", "result": "23% and 57%"}, {"measurement": "Population Hoechst High Intensity Objects (%)", "setting": "[1]; [9]", "result": 0, "unit": "%"}, {"measurement": "Population Mitotic Cells (%)", "setting": "[1]; [9]", "result": "0% and 5%"}, {"measurement": "Population Apoptotic (%)", "setting": "[2]; [4]", "result": "47% and 51%"}, {"measurement": "Population Fragmented Nuclei (%)", "setting": "[2]; [4]", "result": 11, "unit": "%"}, {"measurement": "Population Healthy Nuclei (%)", "setting": "[2]; [4]", "result": "64% and 70%"}, {"measurement": "Total Cell Count", "setting": "[2]; [4]", "result": "184 and 209"}, {"measurement": "Population Apoptotic (%)", "setting": "[2]; [5]", "result": 56, "unit": "%"}, {"measurement": "Population Fragmented Nuclei (%)", "setting": "[2]; [5]", "result": "22% and 14%"}, {"measurement": "Population Healthy Nuclei (%)", "setting": "[2]; [5]", "result": "58% and 59%"}, {"measurement": "Total Cell Count", "setting": "[2]; [5]", "result": "327 and 259"}, {"measurement": "Population Apoptotic (%)", "setting": "[2]; [6]", "result": "61% and 71%"}, {"measurement": "Population Fragmented Nuclei (%)", "setting": "[2]; [6]", "result": 11, "unit": "%"}, {"measurement": "Population Healthy Nuclei (%)", "setting": "[2]; [6]", "result": "60% and 68%"}, {"measurement": "Population Pyknosed Nuclei (%)", "setting": "[2]; [6]", "result": 19, "unit": "%"}, {"measurement": "Total Cell Count", "setting": "[2]; [6]", "result": "187 and 198"}, {"measurement": "Population Apoptotic (%)", "setting": "[2]; [7]", "result": "57% and 85%"}, {"measurement": "Population Fragmented Nuclei (%)", "setting": "[2]; [7]", "result": "15% and 18%"}, {"measurement": "Population Healthy Nuclei (%)", "setting": "[2]; [7]", "result": "65% and 64%"}, {"measurement": "Total Cell Count", "setting": "[2]; [7]", "result": "227 and 235"}, {"measurement": "Population Apoptotic (%)", "setting": "[2]; [8]", "result": "76% and 80%"}, {"measurement": "Population Fragmented Nuclei (%)", "setting": "[2]; [8]", "result": "16% and 17%"}, {"measurement": "Population Healthy Nuclei (%)", "setting": "[2]; [8]", "result": "64% and 70%"}, {"measurement": "Population Pyknosed Nuclei (%)", "setting": "[2]; [8]", "result": 19, "unit": "%"}, {"measurement": "Total Cell Count", "setting": "[2]; [8]", "result": "178 and 216"}, {"measurement": "Population Apoptotic (%)", "setting": "[2]; [9]", "result": "85% and 87%"}, {"measurement": "Population Fragmented Nuclei (%)", "setting": "[2]; [9]", "result": "16% and 13%"}, {"measurement": "Population Healthy Nuclei (%)", "setting": "[2]; [9]", "result": "70% and 72%"}, {"measurement": "Population Pyknosed Nuclei (%)", "setting": "[2]; [9]", "result": 14, "unit": "%"}, {"measurement": "Total Cell Count", "setting": "[2]; [9]", "result": "211 and 226"}, {"measurement": "Population Healthy Nuclei (%)", "setting": "[3]; [4]", "result": 83, "unit": "%"}, {"measurement": "Population Mitotic Cells (%)", "setting": "[3]; [4]", "result": "47% and 41%"}, {"measurement": "Population Pyknosed Nuclei (%)", "setting": "[3]; [4]", "result": 14, "unit": "%"}, {"measurement": "Total Cell Count", "setting": "[3]; [4]", "result": "651 and 549"}, {"measurement": "Population Healthy Nuclei (%)", "setting": "[3]; [5]", "result": "84% and 82%"}, {"measurement": "Population Mitotic Cells (%)", "setting": "[3]; [5]", "result": "37% and 33%"}, {"measurement": "Total Cell Count", "setting": "[3]; [5]", "result": 462}, {"measurement": "Population Healthy Nuclei (%)", "setting": "[3]; [6]", "result": "85% and 84%"}, {"measurement": "Population Mitotic Cells (%)", "setting": "[3]; [6]", "result": 46, "unit": "%"}, {"measurement": "Population Pyknosed Nuclei (%)", "setting": "[3]; [6]", "result": "8% and 10%"}, {"measurement": "Total Cell Count", "setting": "[3]; [6]", "result": "981 and 842"}, {"measurement": "Population Healthy Nuclei (%)", "setting": "[3]; [7]", "result": "82% and 80%"}, {"measurement": "Population Mitotic Cells (%)", "setting": "[3]; [7]", "result": "33% and 32%"}, {"measurement": "Population Pyknosed Nuclei (%)", "setting": "[3]; [7]", "result": 16, "unit": "%"}, {"measurement": "Total Cell Count", "setting": "[3]; [7]", "result": "436 and 479"}, {"measurement": "Population Healthy Nuclei (%)", "setting": "[3]; [8]", "result": "84% and 85%"}, {"measurement": "Population Mitotic Cells (%)", "setting": "[3]; [8]", "result": "74% and 85%"}, {"measurement": "Population Pyknosed Nuclei (%)", "setting": "[3]; [8]", "result": "4% and 3%"}, {"measurement": "Total Cell Count", "setting": "[3]; [8]", "result": "1426 and 1953"}, {"measurement": "Population Healthy Nuclei (%)", "setting": "[3]; [9]", "result": "84% and 85%"}, {"measurement": "Population Mitotic Cells (%)", "setting": "[3]; [9]", "result": 21, "unit": "%"}, {"measurement": "Population Pyknosed Nuclei (%)", "setting": "[3]; [9]", "result": "10% and 9%"}, {"measurement": "Total Cell Count", "setting": "[3]; [9]", "result": "560 and 607"}]}
